The record followed here is publication PMC5422321 (Drug Design, Development and Therapy, 2017).

Assay [1] relates to α-tubulin acetylation in PC-3 cells. Briefly: Western blot of acetylated α-tubulin in PC-3 cells. It is filed as cell-based, human. The conditions noted are these: 18 h. In a few lines: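 PC-3 cells seeded overnight in complete medium, then treated 18 h with test compound (10 doses, threefold dilution). Washed with PBS and lysed in 1× SDS sample buffer. Lysates resolved on 12% Bis-Tris SDS-PAGE and transferred to nitrocellulose. Blocked 1 h in 3% nonfat milk, probed overnight with anti-acetyl-tubulin and a fluorescent secondary, scanned, then reprobed for total α-tubulin. One of three experiments shown.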

The target in another assay is HDAC1 (Homo sapiens, UniProt Q13547). Briefly: HDAC biochemical assay.
A further assay concerns the target HDAC2 (Homo sapiens, UniProt Q92769). In words: HDAC biochemical assay.
The target in a further assay is HDAC3 (Homo sapiens, UniProt O15379). Briefly: HDAC biochemical assay.
In a further assay the target is HDAC4 (Homo sapiens, UniProt P56524). In words: HDAC biochemical assay.
A further assay has as its target HDAC5 (Homo sapiens, UniProt Q9UQL6). In words: HDAC biochemical assay.
Another assay deals with T1, HDAC6 (Homo sapiens, UniProt Q9UBN7).
T1 sequence (Q9UBN7 1-1215): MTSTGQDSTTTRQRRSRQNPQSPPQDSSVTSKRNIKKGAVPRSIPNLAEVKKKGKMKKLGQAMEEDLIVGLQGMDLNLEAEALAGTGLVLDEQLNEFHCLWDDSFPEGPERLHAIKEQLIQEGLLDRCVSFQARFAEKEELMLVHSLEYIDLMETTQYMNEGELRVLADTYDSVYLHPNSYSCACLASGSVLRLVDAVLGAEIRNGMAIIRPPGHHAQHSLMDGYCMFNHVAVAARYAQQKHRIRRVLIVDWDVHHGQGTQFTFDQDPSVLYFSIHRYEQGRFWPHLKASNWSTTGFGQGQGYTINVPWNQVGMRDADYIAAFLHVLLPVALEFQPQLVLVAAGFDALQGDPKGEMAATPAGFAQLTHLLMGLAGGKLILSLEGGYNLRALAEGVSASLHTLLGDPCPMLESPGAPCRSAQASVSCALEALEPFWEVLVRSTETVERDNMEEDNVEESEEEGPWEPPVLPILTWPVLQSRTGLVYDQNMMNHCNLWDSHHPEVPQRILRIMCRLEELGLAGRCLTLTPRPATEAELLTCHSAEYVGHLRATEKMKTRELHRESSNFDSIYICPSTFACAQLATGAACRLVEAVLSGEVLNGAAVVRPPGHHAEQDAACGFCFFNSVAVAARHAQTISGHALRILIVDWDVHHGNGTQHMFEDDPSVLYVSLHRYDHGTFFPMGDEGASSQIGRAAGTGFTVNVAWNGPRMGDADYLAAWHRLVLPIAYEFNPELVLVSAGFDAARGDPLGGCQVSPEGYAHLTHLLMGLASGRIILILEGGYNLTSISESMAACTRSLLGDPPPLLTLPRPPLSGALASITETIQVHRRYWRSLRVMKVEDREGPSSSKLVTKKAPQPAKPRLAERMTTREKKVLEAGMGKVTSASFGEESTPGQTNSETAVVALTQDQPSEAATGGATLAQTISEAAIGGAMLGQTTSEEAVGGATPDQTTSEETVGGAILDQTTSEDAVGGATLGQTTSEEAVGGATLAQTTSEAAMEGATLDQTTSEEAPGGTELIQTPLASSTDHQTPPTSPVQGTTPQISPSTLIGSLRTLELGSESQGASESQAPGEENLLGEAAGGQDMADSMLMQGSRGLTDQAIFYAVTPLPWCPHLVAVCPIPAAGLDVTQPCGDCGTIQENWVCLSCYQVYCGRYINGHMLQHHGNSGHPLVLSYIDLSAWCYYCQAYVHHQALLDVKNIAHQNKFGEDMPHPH
In words: HDAC biochemical assay. The conditions noted are these: AMC-labeled peptide substrate.

The next assay deals with T2, HDAC7 (Homo sapiens, UniProt Q8WUI4).
T2 sequence (Q8WUI4 1-952): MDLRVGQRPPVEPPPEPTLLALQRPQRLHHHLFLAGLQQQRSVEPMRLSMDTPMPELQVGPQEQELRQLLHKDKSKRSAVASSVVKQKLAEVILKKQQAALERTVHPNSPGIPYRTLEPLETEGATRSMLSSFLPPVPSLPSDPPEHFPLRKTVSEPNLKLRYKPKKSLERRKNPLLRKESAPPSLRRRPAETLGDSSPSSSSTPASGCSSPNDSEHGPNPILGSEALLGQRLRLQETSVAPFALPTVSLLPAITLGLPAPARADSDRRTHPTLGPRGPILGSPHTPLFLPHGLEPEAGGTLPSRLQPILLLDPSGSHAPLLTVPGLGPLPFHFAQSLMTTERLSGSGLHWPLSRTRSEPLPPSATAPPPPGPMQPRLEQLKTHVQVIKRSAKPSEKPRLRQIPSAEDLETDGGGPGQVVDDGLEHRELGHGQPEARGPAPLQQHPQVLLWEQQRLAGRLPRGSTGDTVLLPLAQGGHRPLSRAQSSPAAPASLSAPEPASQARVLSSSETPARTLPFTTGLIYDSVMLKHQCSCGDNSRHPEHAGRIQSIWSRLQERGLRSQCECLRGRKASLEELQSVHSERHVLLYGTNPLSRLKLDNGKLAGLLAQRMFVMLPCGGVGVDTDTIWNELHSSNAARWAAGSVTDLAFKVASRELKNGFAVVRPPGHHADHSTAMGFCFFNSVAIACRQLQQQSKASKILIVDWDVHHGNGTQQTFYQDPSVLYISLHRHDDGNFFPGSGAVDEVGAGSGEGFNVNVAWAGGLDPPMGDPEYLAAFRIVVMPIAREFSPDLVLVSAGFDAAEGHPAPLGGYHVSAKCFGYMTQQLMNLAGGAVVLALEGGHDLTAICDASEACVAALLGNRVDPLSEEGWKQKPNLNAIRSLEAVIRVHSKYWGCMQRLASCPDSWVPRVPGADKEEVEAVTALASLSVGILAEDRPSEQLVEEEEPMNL
In words: HDAC biochemical assay.

Another assay concerns the target T3, HDAC8 (Homo sapiens, UniProt Q9BY41).
T3 sequence (Q9BY41 1-377): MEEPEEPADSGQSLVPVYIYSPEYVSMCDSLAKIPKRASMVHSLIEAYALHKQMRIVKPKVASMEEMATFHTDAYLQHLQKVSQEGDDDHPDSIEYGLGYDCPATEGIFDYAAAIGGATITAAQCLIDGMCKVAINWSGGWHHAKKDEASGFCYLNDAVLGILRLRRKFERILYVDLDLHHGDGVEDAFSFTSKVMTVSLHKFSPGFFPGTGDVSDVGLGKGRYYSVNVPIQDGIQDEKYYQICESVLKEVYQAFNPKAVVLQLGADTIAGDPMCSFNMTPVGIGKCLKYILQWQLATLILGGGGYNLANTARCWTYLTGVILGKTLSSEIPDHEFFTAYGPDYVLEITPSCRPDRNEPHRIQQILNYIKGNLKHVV
In words: HDAC biochemical assay. The conditions noted are these: RHKAcKAc-AMC substrate.

For another assay, the target named is HDAC9 (Homo sapiens, UniProt Q9UKV0). Briefly: HDAC biochemical assay.
Another assay has as its target T4, HDAC10 (Homo sapiens, UniProt Q969S8).
T4 sequence (Q969S8 1-669): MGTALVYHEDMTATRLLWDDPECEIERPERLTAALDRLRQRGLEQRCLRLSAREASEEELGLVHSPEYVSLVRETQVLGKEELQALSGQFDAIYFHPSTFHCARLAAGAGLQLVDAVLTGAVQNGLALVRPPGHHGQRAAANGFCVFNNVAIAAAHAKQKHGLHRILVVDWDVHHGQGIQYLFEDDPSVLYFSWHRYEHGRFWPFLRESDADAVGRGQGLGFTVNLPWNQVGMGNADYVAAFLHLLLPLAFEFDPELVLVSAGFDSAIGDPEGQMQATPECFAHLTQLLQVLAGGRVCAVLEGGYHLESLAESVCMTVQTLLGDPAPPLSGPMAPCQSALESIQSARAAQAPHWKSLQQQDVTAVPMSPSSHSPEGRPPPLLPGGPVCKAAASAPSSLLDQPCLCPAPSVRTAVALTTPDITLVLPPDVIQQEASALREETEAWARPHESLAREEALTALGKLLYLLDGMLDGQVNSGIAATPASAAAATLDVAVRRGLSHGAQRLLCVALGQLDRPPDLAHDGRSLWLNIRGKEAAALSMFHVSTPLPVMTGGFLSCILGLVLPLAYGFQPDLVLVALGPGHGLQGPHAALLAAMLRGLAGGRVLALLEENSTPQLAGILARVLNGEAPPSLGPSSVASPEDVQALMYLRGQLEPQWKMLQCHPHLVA
Briefly: HDAC biochemical assay.

A further assay deals with T5, HDAC11 (Homo sapiens, UniProt Q96DB2).
T5 sequence (Q96DB2 1-347): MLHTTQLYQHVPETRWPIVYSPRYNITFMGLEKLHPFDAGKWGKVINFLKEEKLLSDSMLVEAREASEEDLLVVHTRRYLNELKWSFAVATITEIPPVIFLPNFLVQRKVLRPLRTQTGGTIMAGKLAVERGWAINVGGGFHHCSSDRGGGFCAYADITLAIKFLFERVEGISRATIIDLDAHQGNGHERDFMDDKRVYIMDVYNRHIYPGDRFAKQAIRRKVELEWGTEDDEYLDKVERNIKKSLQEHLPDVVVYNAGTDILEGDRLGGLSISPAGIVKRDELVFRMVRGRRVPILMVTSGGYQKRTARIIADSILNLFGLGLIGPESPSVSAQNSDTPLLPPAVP
In words: HDAC biochemical assay.

In assay [2] the test system is histone H3 acetylation in PC-3 cells. Briefly: Western blot of histone H3 acetylation in PC-3 cells. It is filed as cell-based, human. Conditions: data not shown.
Another assay concerns several HDAC subtypes. Briefly: Primary screening at 10 µM in HDAC enzymatic assay. It is filed as biochemical. The conditions noted are these: 10 µM of compound. In a few lines:
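Recombinant HDACs run with fluorogenic AMC peptides: RHKKAc-AMC for HDAC1, 2, 3, 6, 10 and 11; RHKAcKAc-AMC for HDAC8; acetyl-Lys(trifluoroacetyl)-AMC for HDAC4, 5, 7 and 9. Substrate then added; developer digests deacetylated product; AMC fluorescence read.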

A further assay deals with 11 HDACs. In words: HDAC biochemical assay, panel statements. The conditions noted are these: up to 10 µM dose.

Where “and” joins values, the source holds several entries; their conditions need not be identical. Equal entries are not always repeated. Where two headings read alike, the source gives them in different places. Where only a bound is given, the exact number is not on record here.

Sequence of HDAC9 (Q9UKV0 whole entry): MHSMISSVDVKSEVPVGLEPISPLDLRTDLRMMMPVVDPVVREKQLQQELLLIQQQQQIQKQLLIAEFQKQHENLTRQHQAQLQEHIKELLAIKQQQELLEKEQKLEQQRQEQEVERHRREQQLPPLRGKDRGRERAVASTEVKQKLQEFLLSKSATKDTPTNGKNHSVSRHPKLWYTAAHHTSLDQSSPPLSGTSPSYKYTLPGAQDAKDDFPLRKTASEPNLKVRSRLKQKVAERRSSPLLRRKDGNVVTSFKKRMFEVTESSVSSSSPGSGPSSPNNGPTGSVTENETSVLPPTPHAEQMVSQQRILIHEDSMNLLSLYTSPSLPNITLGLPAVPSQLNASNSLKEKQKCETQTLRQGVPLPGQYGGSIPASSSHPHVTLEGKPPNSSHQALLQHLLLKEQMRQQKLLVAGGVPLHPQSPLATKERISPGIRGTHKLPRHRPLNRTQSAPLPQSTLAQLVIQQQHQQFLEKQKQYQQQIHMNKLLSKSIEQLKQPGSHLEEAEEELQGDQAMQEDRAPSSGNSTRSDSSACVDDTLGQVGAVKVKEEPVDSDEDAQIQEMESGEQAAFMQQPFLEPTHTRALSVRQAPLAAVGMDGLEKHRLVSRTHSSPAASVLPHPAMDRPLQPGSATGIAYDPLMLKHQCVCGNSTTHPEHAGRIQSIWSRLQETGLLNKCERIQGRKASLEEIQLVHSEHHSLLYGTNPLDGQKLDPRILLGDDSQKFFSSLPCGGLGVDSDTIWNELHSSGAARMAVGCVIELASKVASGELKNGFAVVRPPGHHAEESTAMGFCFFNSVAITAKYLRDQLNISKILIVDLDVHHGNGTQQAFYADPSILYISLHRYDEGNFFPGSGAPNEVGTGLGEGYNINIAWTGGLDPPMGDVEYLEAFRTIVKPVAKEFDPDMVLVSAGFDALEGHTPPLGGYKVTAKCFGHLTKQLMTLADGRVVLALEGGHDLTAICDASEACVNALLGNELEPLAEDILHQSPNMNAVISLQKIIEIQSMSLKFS
Sequence of HDAC5 (Q9UQL6 whole entry): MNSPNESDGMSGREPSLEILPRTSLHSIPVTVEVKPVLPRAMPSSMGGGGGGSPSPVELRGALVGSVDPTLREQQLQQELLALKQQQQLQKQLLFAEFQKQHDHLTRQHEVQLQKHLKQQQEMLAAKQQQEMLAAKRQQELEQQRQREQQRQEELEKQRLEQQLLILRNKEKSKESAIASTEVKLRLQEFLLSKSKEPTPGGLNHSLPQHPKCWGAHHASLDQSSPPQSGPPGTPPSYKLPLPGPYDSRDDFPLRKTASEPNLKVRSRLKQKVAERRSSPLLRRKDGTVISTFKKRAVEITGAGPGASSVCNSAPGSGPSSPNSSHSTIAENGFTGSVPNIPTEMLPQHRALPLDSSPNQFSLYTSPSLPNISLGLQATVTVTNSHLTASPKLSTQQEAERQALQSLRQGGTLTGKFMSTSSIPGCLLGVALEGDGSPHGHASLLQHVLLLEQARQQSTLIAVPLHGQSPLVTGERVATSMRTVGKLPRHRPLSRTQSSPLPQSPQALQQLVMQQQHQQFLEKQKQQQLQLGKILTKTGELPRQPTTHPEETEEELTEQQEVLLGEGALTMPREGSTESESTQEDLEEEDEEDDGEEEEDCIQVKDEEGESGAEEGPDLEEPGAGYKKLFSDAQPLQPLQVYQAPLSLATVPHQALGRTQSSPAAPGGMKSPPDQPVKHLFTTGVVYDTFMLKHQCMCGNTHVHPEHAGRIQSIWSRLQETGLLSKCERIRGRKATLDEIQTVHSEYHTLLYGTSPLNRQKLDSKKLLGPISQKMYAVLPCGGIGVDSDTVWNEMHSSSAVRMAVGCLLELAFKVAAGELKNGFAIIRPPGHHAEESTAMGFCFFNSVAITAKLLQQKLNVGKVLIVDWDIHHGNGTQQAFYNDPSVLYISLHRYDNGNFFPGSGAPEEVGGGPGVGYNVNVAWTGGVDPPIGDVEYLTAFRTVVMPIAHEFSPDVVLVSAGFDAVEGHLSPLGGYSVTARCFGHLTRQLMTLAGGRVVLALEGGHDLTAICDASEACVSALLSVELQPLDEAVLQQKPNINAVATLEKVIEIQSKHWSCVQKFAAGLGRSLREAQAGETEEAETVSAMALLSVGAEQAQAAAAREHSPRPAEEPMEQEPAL
Sequence of HDAC1 (Q13547 whole entry): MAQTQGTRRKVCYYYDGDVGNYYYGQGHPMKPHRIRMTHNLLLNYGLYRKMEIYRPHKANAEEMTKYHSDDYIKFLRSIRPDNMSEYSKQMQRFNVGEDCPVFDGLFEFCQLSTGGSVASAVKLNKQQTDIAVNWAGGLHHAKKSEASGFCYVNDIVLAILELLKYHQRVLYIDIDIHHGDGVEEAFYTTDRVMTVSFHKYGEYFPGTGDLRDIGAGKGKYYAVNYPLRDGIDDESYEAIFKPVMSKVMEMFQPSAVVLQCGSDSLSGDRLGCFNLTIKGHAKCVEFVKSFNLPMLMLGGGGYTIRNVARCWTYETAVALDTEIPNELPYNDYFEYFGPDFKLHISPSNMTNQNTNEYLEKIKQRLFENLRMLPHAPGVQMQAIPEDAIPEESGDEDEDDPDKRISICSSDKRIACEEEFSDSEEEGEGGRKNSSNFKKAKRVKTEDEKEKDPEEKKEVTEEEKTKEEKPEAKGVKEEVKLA
Sequence of HDAC2 (Q92769 whole entry): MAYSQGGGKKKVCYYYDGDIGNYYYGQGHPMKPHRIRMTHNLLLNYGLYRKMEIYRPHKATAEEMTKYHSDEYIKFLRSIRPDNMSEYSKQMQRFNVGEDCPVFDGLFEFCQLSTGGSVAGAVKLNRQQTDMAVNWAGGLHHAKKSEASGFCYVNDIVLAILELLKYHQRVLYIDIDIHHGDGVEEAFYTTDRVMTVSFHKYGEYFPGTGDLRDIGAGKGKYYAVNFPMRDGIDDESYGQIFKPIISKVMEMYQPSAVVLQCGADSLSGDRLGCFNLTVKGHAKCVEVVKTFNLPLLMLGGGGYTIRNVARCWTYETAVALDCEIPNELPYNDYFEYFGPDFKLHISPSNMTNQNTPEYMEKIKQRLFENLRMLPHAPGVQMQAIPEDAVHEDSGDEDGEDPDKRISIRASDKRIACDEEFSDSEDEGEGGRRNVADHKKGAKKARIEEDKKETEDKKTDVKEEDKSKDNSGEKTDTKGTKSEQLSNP
Sequence of HDAC4 (P56524 whole entry): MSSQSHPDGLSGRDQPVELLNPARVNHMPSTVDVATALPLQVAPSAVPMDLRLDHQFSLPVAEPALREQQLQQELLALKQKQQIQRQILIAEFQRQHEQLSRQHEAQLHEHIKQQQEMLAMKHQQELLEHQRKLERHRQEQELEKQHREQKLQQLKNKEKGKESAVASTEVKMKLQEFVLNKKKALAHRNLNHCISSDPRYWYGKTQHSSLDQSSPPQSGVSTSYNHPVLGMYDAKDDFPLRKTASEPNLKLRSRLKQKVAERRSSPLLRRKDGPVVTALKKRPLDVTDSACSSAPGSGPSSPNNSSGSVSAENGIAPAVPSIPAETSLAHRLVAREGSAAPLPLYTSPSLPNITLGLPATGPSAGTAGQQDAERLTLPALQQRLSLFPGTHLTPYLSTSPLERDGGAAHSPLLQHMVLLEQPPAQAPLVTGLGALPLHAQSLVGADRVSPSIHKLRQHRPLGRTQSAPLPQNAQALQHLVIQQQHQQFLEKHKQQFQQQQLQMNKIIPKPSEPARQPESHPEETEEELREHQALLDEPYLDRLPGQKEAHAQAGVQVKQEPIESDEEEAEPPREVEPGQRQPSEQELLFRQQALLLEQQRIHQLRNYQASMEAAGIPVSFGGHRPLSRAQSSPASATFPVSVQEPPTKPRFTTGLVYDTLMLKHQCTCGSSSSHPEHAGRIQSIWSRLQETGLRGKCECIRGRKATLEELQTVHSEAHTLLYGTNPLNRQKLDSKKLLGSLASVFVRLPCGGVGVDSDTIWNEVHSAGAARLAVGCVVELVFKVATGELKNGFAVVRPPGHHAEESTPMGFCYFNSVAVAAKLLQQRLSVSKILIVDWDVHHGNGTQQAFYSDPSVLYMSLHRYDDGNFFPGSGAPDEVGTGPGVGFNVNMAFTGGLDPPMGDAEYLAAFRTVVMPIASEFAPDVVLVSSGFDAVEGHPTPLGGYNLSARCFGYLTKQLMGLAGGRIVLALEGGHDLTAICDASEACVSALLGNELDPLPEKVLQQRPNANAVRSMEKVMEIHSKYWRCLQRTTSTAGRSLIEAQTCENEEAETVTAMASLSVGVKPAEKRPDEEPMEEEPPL
Sequence of HDAC3 (O15379 whole entry): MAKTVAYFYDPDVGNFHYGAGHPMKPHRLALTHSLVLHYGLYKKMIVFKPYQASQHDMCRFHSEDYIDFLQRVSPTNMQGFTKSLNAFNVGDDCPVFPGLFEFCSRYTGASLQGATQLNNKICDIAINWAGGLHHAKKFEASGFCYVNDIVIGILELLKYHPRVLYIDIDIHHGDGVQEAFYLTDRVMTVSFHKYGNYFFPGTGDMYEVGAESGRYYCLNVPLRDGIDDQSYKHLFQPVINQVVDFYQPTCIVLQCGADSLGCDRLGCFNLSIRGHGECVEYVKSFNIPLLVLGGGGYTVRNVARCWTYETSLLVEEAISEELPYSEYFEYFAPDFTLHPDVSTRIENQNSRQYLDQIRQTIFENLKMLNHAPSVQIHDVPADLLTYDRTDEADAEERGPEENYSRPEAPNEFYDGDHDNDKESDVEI
Sequence of HDAC3 (Q9Y618 395-489 partner limits assumed): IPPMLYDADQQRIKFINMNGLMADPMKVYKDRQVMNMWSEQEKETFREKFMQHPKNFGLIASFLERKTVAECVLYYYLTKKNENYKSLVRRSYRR

Turning to `O=C(CCCCCCNC(=O)c1cnc(N(c2ccccc2)c2ccccc2)nc1)NO` [ACY-1215], the “acetylated α-tubulin level” value in assay [1] is “significantly increased”.
In the case of `O=c1c2ccccc2[se]n1-c1ccccc1` [Ebselen, 2-phenyl-1,2-benzisoselenazol-3(2H)-one], the half-maximal inhibitory concentration (IC50) at HDAC1 was over 10 µM; against HDAC2, over 10 µM; on HDAC3 it was over 10 µM; against HDAC4 it was over 10 µM; at HDAC5 (HDAC5 IC50, biochemical HDAC assay, acetyl-Lys(trifluoroacetyl)-AMC substrate), 3.49 µM; on HDAC6, 6.99 µM. Besides, the half-maximal inhibitory concentration (IC50) was over 10 µM against HDAC7; 1.2 µM and 1.21 µM against HDAC8; 3.75 µM against HDAC9 (HDAC9 IC50, biochemical HDAC assay, acetyl-Lys(trifluoroacetyl)-AMC substrate); over 10 µM on HDAC10; over 10 µM against HDAC11. Besides, the “acetylated α-tubulin level” value in assay [1] is listed as “not observed”. The “effect on acetylation/deacetylation of histone H3” value in assay [2] is “not observed”. In the assay with several HDAC subtypes, the “inhibition in primary screening” value is over 50%. Further, the “inhibition of the other HDAC subtypes (other than HDAC5, HDAC6, HDAC8, HDAC9)” value in the assay with 11 HDACs is listed as “no significant inhibition”.
In the case of `Cc1ccccc1-n1sc2cc(F)ccc2c1=O` [Thr101, 6-Fluoro-2-o-tolylbenzo[d] isothiazol-3(2H)-one], the IC50 on HDAC1 (HDAC1 IC50, biochemical HDAC assay, AMC-labeled peptide substrate) is 3.62 µM; against HDAC2 it was over 10 µM; at HDAC3 it was 4.24 µM; at HDAC4, 6.07 µM; against HDAC5 it was 1.57 µM; at HDAC6 it was 4.14 µM. For the same compound, the IC50 against HDAC7 was 3.43 µM; against HDAC9 it was 3.77 µM; at HDAC10, over 10 µM; on HDAC11, over 10 µM.
